Assay outcomes (PubChem)
This excerpt belongs to a sample that is enriched for hits.
S1P4 agonist: S1P4 receptor agonists, primary screen, cell-based; S1P4-expressing cell line, agonist reporter assay; 0.35% of 220,000 active; Sphingosine 1-phosphate receptor 4 (Homo sapiens), O95977; activation, % at 4.98 µM; in the data active = activation above about 11%;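 also: 0% = DMSO vehicle and 100% = reference agonist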
S1P3 antagonist: S1P3 receptor antagonists, primary screen, cell-based; inhibition, % at 4.98 µM; 0.27% of 170,000 active; Sphingosine 1-phosphate receptor 3 (Homo sapiens), Q99500; CHO S1P3 NFAT-BLA reporter, FRET fluorescence, antagonist mode;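 active = inhibition above the plate cutoff, the mean inhibition of test wells on that plate plus 3 SD, cut at about 28% in these data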;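 also: cells challenged with S1P at its EC80 of 0.8 µM; blue over green emission ratio from cleaved BLA substrate after 4 h stimulation; 0% = S1P-stimulated wells and 100% = unstimulated DMSO-only wells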
Target sequence (Q99500 whole entry, looked up): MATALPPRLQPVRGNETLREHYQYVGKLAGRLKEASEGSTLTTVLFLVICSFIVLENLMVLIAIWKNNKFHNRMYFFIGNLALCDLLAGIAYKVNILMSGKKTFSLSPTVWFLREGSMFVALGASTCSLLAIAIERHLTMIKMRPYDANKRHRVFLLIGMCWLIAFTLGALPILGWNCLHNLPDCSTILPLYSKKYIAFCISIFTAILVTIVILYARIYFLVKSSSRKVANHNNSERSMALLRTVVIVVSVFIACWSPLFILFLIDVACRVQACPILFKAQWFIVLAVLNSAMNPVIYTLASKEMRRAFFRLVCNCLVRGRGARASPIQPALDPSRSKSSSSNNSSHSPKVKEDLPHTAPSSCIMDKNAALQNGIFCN
S1P4 antag: S1P4 receptor antagonists, primary screen, cell-based; S1P4-expressing cells, antagonist mode, reporter read-out; 0.26% of 220,000 active; inhibition, % at 4.98 µM; in the data active = inhibition above about 29%;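 also: 0% = wells stimulated with agonist and 100% = vehicle wells without agonist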
Mdm2 ligase inh: MDM2-luciferase reporter signal enhancers, primary screen, MDM2 E3 ligase inhibitor project, cell-based, luminescence, 1536-well | 0.11% of 210,000 active | E3 ubiquitin-protein ligase Mdm2 (Homo sapiens), Q00987 | AID 1230, 2008 | signal enhancement, % at 5 µM | cell-based MDM2 ubiquitination luciferase reporter, 2 h; 0 = plate control, 100 = twice control, blank-subtracted;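 active = signal enhancement of 30% or more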;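 also: luminescence tracks abundance of the self-degrading MDM2-luciferase fusion protein; higher signal means inhibition of MDM2 E3 ligase activity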
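test system = mammalian cells stably expressing self-ubiquitinating, self-degrading MDM2 E3–luciferase fusion | quantity = 2000 cells/well | incubation = cell settling 4 h, compound treatment 2 h, both 37 °C | signal = luminescence with SteadyLite reagent, 15 min at room temperature | evaluation = % enhancement relative to plate controls after blank subtraction | benchmarks = plate controls and plate blanks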
L major viab: Leishmania major promastigote growth inhibition, primary screen; Leishmania major promastigotes, resazurin fluorescence viability; inhibition, % at 10 µM; 9% of 200,000 active; AID 1063, 2008; in the data active = inhibition above about 50%;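 also: promastigotes grown with compound for 44 hours at 28 °C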
* = called active by the depositor; nt = no result given.

SMILES | S1P4 agonist | S1P3 antagonist | S1P4 antag | Mdm2 ligase inh | L major viab
Cc1ccc(C)c(NCCC#N)c1 | 2 | -9 | -18 | -8 | 53*
Cc1ccc(S(=O)(=O)N(C)C)cc1NC(=O)c1cncc(Br)c1 | 2 | 0 | -1 | -11 | 36
COc1ccc(C(=O)CSc2n[nH]c(C)n2)cc1[N+](=O)[O-] | -1 | -16 | 0 | -4 | 10
Cc1cccc(NS(=O)(=O)c2cnc(Cl)c(Br)c2)n1 | 2 | -5 | -4 | -17 | -4
COC(=O)CCN(C1CCCCC1)S(=O)(=O)c1ccc(S(=O)(=O)NC2CCCCC2)cc1 | 2 | nt | 1 | -10 | 99*
Cc1cc(C)nc(NC2=NC3CCCCC3N2)n1 (stereo unspecified) | 0 | 12 | -15 | -1 | 64*
CC1=C(C(=O)OCc2ccccc2)C(c2cccnc2)n2ncnc2N1 (stereo unspecified) | 0 | -12 | -22 | 17 | 3
CCOc1cc(/C=C2/COc3ccccc3C2=O)ccc1OCC(=O)N(C)C | -5 | 3 | 37* | -24 | 100*
Clc1cccc(-c2cc3nc4c(c(N5CCN(c6cnccn6)CC5)n3n2)CCCC4)c1 | 0 | nt | -20 | -26 | 62*
Cc1ccc(-n2sc3ccccc3c2=O)cc1S(=O)(=O)N1CCCCC1 | 0 | -8 | 1 | -9 | 89*
O=C(Nc1ccc2c(c1)OCCO2)c1cc2sccc2n1Cc1ccc(F)cc1 | 0 | nt | -32 | -4 | 97*
CN(C)CCCNC(=O)/C(=C\c1ccc(-c2ccc(Br)cc2)o1)NC(=O)c1ccccc1 | -1 | -17 | -4 | 6 | 100*
OCCCCNCc1cc(Br)ccc1OCc1ccccc1F | 2 | -2 | -5 | 0 | 11
CCOC(=O)c1c(C)n(C)c2ccc(O)c(CN(CC)CC)c12 | -1 | nt | 14 | -15 | 62*
CC(C)(C)C(=O)Cn1c(=N)n(Cc2ccccc2)c2ccccc21 | -1 | -3 | -11 | 2 | 58*
O=c1c2ccccc2nc(SCc2ccc([N+](=O)[O-])cc2)n1-c1ccccc1 | -1 | nt | -50 | -3 | 54*
C(=N\Nc1nc2ccccc2[nH]1)/c1c[nH]c2ccccc12 | 3 | 19 | -26 | 0 | 99*
COc1cc(NC(=O)Nc2cccc(Cl)c2)c(OC)cc1NC(=O)CN1CCCCC1 | 2 | 24 | -21 | -7 | 51*
CNC(=S)N(CCc1ccc(OC)c(OC)c1)Cc1cc2c(C)cc(C)cc2[nH]c1=O | 1 | -5 | 9 | 0 | 69*
CCC(C)NCC(O)(c1ccc(Cl)cc1)c1ccc(Cl)cc1 (stereo unspecified) | 0 | -6 | 3 | -1 | 24
COc1cccc(NC(=O)Cc2cn(C)c3ccccc23)c1 | -2 | nt | -3 | -6 | 3
O=C(c1nc2ncccn2n1)N1CCc2ccccc2C1 | -1 | 14 | -18 | -8 | 91*
COC(=O)CCCC(=O)N1CCCC(CNS(=O)(=O)c2ccc(OC)cc2)C1 (stereo unspecified) | 0 | -10 | -8 | -6 | -2
O=C(CCc1nnc(CCC2CCCCC2)o1)NCc1ccon1 | 0 | -9 | -1 | -7 | -1
CCOC(=O)C1(Cc2ccccc2)CCN(Cc2csc(C(C)=O)c2)CC1 | 2 | -6 | -5 | -23 | 86*
SMILES | S1P4 agonist | S1P3 antagonist | S1P4 antag | Mdm2 ligase inh | L major viab
O=C(N/N=C\c1cc([N+](=O)[O-])ccc1N1CCOCC1)c1ccccn1 | 2 | 4 | -16 | -8 | 3
CCCCc1ccc(NC(=S)Nc2ccc(Cl)c(S(=O)(=O)N(C)C)c2)cc1 | 1 | -9 | -12 | 14 | 87*
S=c1[nH]ccn1-c1cccc(Cl)c1Cl | -2 | -11 | -3 | -11 | nt
Cc1nnc(SCC(=O)Nc2ccc3c(c2)OCO3)n(N)c1=O | 4 | -18 | -8 | -16 | -7
CCOC(=O)N1CCC(NC(=O)c2ccc(CS(=O)(=O)c3ccccc3C)o2)CC1 | 0 | 11 | -13 | -12 | -5
COc1cccc(/C=C/C(=C2\C(=O)N(c3ccccc3)N=C2C)c2ccc(Br)cc2)c1OC | 1 | nt | -33 | nt | 99*
CCCOc1ccc2c(CC)cc(=O)oc2c1C | -3 | 5 | 5 | nt | -1
COc1ccc(CC(=O)Nc2ccc(N3CCOCC3)cc2)cc1S(=O)(=O)N1CCOCC1 | 0 | 6 | 8 | nt | nt
